# According to ChEMBL document CHEMBL4400536, “Design and synthesis of aminothiazole based Hepatitis B Virus (HBV) capsid inhibitors” (Eur J Med Chem, 2019):
# The source made the active and inactive calls. The rule behind the calls is not given here.
# Legend:
# [1] = target: Core antigen (Hepatitis B virus) (UniProt Q03732); test: Inhibition of GFP-fused Hepatitis B Virus capsid expressed in HEK293T cells at 50 uM after 48 hrs relative to control; type: cell-based
# In short: (§1)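 BiFC assay: HBc fused to Venus fragments VN (1–154) and VC (155–239) were co-transfected into 293T cells, then compounds were added. The dose series used 0, 0.5, 5 and 50 μM; SAR used 50 μM as percent inhibition. After 48 h, reconstituted fluorescence was read as mean fluorescent intensity on a plate reader, with fluorescence microscopy images.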
# Hepatitis B virus [2] = test: Antiviral activity against Hepatitis B virus infected in human HepG2.2.15 cells assessed as inhibition of viral replication after 7 days by RT-PCR analysis; type: functional, organism-based
# [3] = target: Core antigen (Hepatitis B virus) (UniProt Q03732); test: Inhibition of GFP-fused Hepatitis B Virus capsid (HBVcAg-VFP-C155-239) expressed in HEK293T cells assessed as reduction in capsid assembly after 48 hrs by fluorescence microscopic analysis; type: cell-based; in short: as §1
# [4] = target: Core antigen (Hepatitis B virus) (UniProt Q03732); test: Inhibition of dimerization of HA-tagged Hepatitis B Virus capsid (HBVcAg-N1-154) expressed in HEK293T cells at 50 to 100 uM after 48 hrs by Western blot analysis; type: cell-based
# In short: (§2)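 HEK293T cells were transfected with HBc-VN-HA or HBc-VC-FLAG and treated with DMSO, 50 or 100 μM compound. After 48 h, lysates were western blotted with anti-HA, anti-FLAG and anti-GAPDH.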
# [5] = target: Core antigen (Hepatitis B virus) (UniProt Q03732); test: Inhibition of aggregation of HBV capsid (1 to 149 residues) expressed in Escherichia coli assessed as induction of abnormal capsid morphology at 0.2 to 50 uM by TEM analysis
# In short: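 His-tagged Cp149 was expressed in E. coli (IPTG 1 mM), Ni-affinity purified and kept in PBS. Cp149 (10 μM) in 50 mM HEPES pH 7.5 was preincubated 1 h with compound (0.2–50 μM) or DMSO. Assembly was started with NaCl to 50 mM and equilibrated 60 h at 23 °C. Grids were stained with 2% uranyl acetate and viewed by TEM.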
# [6] = Cytotoxicity against human HepG2.2.15 cells; type: cell-based, HepG2 2.2.15
# Hepatitis B virus [7] = test: Antiviral activity against Hepatitis B virus infected in BALB/c mouse injected with replication-competent HBV DNA plasmid HBV-1.2mer assessed as reduction in viral DNA replication at 30 mg/kg, iv measured after 2 weeks by RT-PCR analysis; type: functional, organism-based
# In short: (§3)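 BALB/c transgenic mice carrying the replication-competent HBV-1.2mer plasmid were bled at day 0 for HBV DNA copies and randomly split into two groups of 3 males. Each group got 30 mg/kg compound or DMSO by tail vein, every 2 days, for 2 weeks. Blood was then collected. HBV DNA was measured by real-time PCR and HBsAg by ELISA.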
# Hepatitis B virus [8] = test: Antiviral activity against Hepatitis B virus infected in human […] assessed as reduction in viral DNA replication at 30 mg/kg dosed orthotopically every 3 days for 4 weeks by RT-PCR analysis; type: functional, organism-based
# [9] = Acute toxicity in BALB/c mouse assessed as effect on body weight at 500 to 1000 mg/kg, ip measured after 2 weeks; type: organism-based; conditions: in vivo, 336 h
# In short: (§4)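 Male Balb/c mice, 5 animals, given a single intraperitoneal injection at 0, 500 or 1000 mg/kg. Body weight followed for two weeks. On day 14, blood was taken for hepatic and renal function (AST, ALT, BUN, creatinine). Heart, liver, lung, spleen and kidney were sectioned, HE-stained and examined.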
# [10] = Acute toxicity in BALB/c mouse assessed as effect on heart at 500 to 1000 mg/kg, ip measured on day 14 by hematoxylin and eosin staining based assay; type: organism-based; conditions: in vivo; in short: as §4
# [11] = Acute toxicity in BALB/c mouse assessed as effect on liver at 500 to 1000 mg/kg, ip measured on day 14 by hematoxylin and eosin staining based assay; type: organism-based; conditions: in vivo; in short: as §4
# [12] = Acute toxicity in BALB/c mouse assessed as effect on lung at 500 to 1000 mg/kg, ip measured on day 14 by hematoxylin and eosin staining based assay; type: organism-based; conditions: in vivo; in short: as §4
# [13] = Acute toxicity in BALB/c mouse assessed as effect on spleen at 500 to 1000 mg/kg, ip measured on day 14 by hematoxylin and eosin staining based assay; type: organism-based; conditions: in vivo; in short: as §4
# [14] = Acute toxicity in BALB/c mouse assessed as effect on kidney at 500 to 1000 mg/kg, ip measured on day 14 by hematoxylin and eosin staining based assay; type: organism-based; conditions: in vivo; in short: as §4
# [15] = Hepatic toxicity in BALB/c mouse assessed as effect on AST levels at 500 to 1000 mg/kg, ip measured on day 14; type: organism-based; conditions: in vivo; in short: as §4
# [16] = Hepatic toxicity in BALB/c mouse assessed as effect on ALT levels at 500 to 1000 mg/kg, ip measured on day 14; type: organism-based; conditions: in vivo; in short: as §4
# [17] = Renal toxicity in BALB/c mouse assessed as effect on BUN levels at 500 to 1000 mg/kg, ip measured on day 14; type: organism-based; conditions: in vivo; in short: as §4
# [18] = Renal toxicity in BALB/c mouse assessed as effect on CRE levels at 500 to 1000 mg/kg, ip measured on day 14; type: organism-based; conditions: in vivo; in short: as §4
# [19] = target: Core antigen (Hepatitis B virus) (UniProt Q03732); test: Inhibition of GFP-fused Hepatitis B Virus capsid (HBVcAg-GFP-N1-154) expressed in HEK293T cells assessed as reduction in capsid assembly after 48 hrs by fluorescence microscopic analysis; type: cell-based; in short: as §1
# [20] = target: Core antigen (Hepatitis B virus) (UniProt Q03732); test: Inhibition of dimerization of HA-tagged Hepatitis B Virus capsid (HBVcAg-C155-239) expressed in HEK293T cells at 50 to 100 uM after 48 hrs by Western blot analysis; type: cell-based; in short: as §2
# [21] = target: Core antigen (Hepatitis B virus) (UniProt Q03732); test: Inhibition of dimerization of HA-tagged Hepatitis B Virus capsid (HBVcAg-N1-154) expressed in HEK293T cells at 50 to 100 uM after 48 hrs by co-immunoprecipitation assay; type: cell-based
# In short: (§5)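 HEK293T cells were co-transfected with HBc-VN-HA and HBc-VC-FLAG, then treated with DMSO or compound. After 48 h, lysates were co-immunoprecipitated with anti-HA beads and analysed by immunoblot.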
# [22] = target: Core antigen (Hepatitis B virus) (UniProt Q03732); test: Inhibition of dimerization of HA-tagged Hepatitis B Virus capsid (HBVcAg-C155-239) expressed in HEK293T cells at 50 to 100 uM after 48 hrs by co-immunoprecipitation assay; type: cell-based; in short: as §5
# Hepatitis B virus [23] = test: Antiviral activity against Hepatitis B virus infected in BALB/c mouse injected with replication-competent HBV DNA plasmid HBV-1.2mer assessed as reduction in HBsAg replication at 30 mg/kg, iv measured after 2 weeks by ELISA; type: functional, organism-based; in short: as §3
# Sequence of Core antigen (Hepatitis B virus) (Q03732 as listed by the source): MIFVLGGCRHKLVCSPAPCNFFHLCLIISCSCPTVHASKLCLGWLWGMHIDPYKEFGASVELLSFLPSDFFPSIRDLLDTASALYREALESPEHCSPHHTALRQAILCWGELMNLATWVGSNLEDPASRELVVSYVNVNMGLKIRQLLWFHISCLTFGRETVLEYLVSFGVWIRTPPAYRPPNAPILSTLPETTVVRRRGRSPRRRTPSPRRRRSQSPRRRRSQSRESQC
compound,measurement,setting,value
O=S(=O)(Nc1ncc(C(Oc2ccc3cc(Br)ccc3c2)c2ccc(Cl)cc2)s1)c1cccc2cccnc12 (centres undefined),inhibition,[1],63%
same,inhibition,Hepatitis B virus [2],Dose-dependent effect
same,IC50,"Hepatitis B virus [2]; HepG2.2.15, 168 h",183 nM
same,inhibition,[3],Dose-dependent effect
same,inhibition,[4],Active
same,inhibition,[5],Active
same,CC50,[6],> 50000 nM
same,Activity,Hepatitis B virus [7],Active
same,Activity,Hepatitis B virus [8],Active
same,Activity,[9],Non-Toxic
same,Activity,[10],Non-Toxic
same,Activity,[11],Non-Toxic
same,Activity,[12],Non-Toxic
same,Activity,[13],Non-Toxic
same,Activity,[14],Non-Toxic
same,Activity,[15],Non-Toxic
same,Activity,[16],Non-Toxic
same,Activity,[17],Non-Toxic
same,Activity,[18],Non-Toxic
same,inhibition,[19],Dose-dependent effect
same,inhibition,[20],Active
same,inhibition,[21],Active
same,inhibition,[22],Active
same,Activity,Hepatitis B virus [23],Active
